Assay results from ChEMBL document CHEMBL1143969, “Synthesis and pharmacological evaluation of bicyclic SNC80 analogues with separated benzhydryl moiety” (Bioorg Med Chem, 2008).

Tests used:
Mu-type opioid receptor [1] = target: T1, Mu-type opioid receptor (Homo sapiens, UniProt P35372); experiment: Displacement of [3H]naloxone from human mu opioid receptor expressed in CHOK1 cells; type: cell-based, CHO-K1
Summary of the method: (§1)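 Membranes in Tris-HCl pH 7.4 + 0.06% BSA, premixed with wheatgerm agglutinin SPA beads; radioligand solution 10 nmol/L (stock), ~25% DMSO in added solutions. Incubated 150 min at rt, centrifuged 20 min at 500 rpm, counted by scintillation proximity. Naloxone defines non-specific binding. Ki determined where inhibition at 10 µM exceeded 50%.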

[2] = target: T2, Kappa-type opioid receptor (Homo sapiens, UniProt P41145); experiment: Displacement of [3H]C1-977 from human kappa opioid receptor expressed in HEK293 cells at 10 uM; type: cell-based
T2 sequence (P41145 whole entry): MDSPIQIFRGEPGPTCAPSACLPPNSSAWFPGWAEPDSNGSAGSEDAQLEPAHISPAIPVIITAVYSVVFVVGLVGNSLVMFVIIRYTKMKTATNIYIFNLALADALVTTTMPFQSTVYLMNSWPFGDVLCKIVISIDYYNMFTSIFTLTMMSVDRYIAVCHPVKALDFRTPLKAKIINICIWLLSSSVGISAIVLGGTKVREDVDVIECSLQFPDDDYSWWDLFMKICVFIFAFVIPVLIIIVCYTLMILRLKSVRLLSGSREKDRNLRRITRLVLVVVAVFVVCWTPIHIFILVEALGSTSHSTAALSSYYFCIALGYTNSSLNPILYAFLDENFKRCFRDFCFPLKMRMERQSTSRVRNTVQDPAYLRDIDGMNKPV
Summary of the method: (§2)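 SPA format as for mu: membranes diluted 1:34 in 50 mmol/L Tris-HCl, 0.05% NaN3, pH 7.4, mixed with wheatgerm agglutinin SPA beads; 150 min at rt, centrifugation, scintillation counting. Ki determined where inhibition at 10 µM exceeded 50%.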

Mu-type opioid receptor [3] = target: T1, Mu-type opioid receptor; experiment: Displacement of [3H]naloxone from human mu opioid receptor expressed in CHOK1 cells at 10 uM; type: cell-based; conditions: CHO-K1; summary of the method: as §1
[4] = target: T2, Kappa-type opioid receptor; experiment: Displacement of [3H]C1-977 from human kappa opioid receptor expressed in HEK293 cells; type: cell-based; summary of the method: as §2
[5] = target: Nociceptin receptor (Homo sapiens) (UniProt P41146); experiment: Displacement of [3H]nociceptin from human ORL1 receptor expressed in HEK293 cells at 10 uM; type: cell-based
Chain of Nociceptin receptor (Homo sapiens) (P41146 whole entry): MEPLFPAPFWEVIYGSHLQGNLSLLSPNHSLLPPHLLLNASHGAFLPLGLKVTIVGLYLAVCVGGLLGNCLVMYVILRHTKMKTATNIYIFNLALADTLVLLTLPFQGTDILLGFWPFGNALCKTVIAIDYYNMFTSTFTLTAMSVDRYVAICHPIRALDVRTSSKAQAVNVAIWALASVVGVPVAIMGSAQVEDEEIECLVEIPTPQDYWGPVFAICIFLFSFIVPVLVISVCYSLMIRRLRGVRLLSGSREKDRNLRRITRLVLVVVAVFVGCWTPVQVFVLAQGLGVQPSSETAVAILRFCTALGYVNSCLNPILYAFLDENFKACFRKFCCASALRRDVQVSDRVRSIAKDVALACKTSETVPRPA

[6] = target: T3, Delta-type opioid receptor (Homo sapiens, UniProt P41143); experiment: Displacement of [3H]deltorphine 2 from human delta opioid receptor expressed in CHOK1 cells at 10 uM; type: cell-based; conditions: CHO-K1
T3 sequence (P41143 whole entry): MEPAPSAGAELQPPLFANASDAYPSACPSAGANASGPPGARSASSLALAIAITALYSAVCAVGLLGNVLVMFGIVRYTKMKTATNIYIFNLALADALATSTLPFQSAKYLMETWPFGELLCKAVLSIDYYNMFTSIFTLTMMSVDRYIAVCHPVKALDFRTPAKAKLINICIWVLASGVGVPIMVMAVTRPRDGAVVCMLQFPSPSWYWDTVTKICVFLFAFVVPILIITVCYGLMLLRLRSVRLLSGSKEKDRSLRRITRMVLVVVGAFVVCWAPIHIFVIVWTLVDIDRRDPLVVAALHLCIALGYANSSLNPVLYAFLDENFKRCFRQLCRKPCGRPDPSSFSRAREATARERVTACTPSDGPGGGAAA
Summary of the method: (§3)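 Membranes diluted 1:87 in 50 mmol/L Tris-HCl, 5 mmol/L MgCl2, pH 7.4; radioligand solution 10 nmol/L (stock), 0.5% DMSO. Incubated 120 min at rt, filtered through PEI-soaked GF/B filters, washed three times with cold buffer, dried 1 h at 55 °C, scintillation counted. Naloxone defines non-specific binding. Ki determined where inhibition at 10 µM exceeded 50%.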

[7] = target: T3, Delta-type opioid receptor; experiment: Displacement of [3H]deltorphine 2 from human delta opioid receptor expressed in CHOK1 cells; type: cell-based, CHO-K1
Summary of the method: as §3, with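 “binding.” for “binding. Ki determined where inhibition at 10 µM exceeded 50%.”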

T1 sequence (P35372 whole entry): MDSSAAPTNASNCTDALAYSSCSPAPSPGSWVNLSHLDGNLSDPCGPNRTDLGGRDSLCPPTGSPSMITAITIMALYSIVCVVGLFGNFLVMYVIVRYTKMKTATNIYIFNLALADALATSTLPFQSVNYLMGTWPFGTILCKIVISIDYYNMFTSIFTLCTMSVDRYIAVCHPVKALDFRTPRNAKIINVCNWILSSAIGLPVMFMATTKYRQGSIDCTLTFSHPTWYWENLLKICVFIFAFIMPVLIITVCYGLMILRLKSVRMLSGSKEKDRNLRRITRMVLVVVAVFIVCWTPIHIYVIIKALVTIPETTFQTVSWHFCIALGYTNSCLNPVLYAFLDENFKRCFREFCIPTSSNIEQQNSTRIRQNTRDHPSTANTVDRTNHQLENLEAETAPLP

| SMILES | Ki (Mu-type opioid receptor [1]) [nM] | inhibition [2] [%] | inhibition (Mu-type opioid receptor [3]) [%] | Ki [4] [nM] | inhibition [5] [%] | inhibition [6] [%] | Ki [7] [nM] |
| --- | --- | --- | --- | --- | --- | --- | --- |
| C=CCN1C[C@@H]2[C@H](c3ccccc3)CC[C@H]1CN2Cc1ccc(C(=O)N(CC)CC)cc1 | 7300 | 73 | 56 | 1700 | 7 | 6 | – |
| C=CCN1C[C@H]2C(c3ccccc3)=CC[C@@H]1CN2Cc1ccc(C(=O)N(CC)CC)cc1 | 250 | 31 | 91 | – | < 10 | 87 | 740 |
| CCCN1C[C@@H]2[C@H](c3ccccc3)CC[C@H]1CN2Cc1ccc(C(=O)N(CC)CC)cc1 | 5700 | 63 | 61 | 2400 | 1 | 4 | – |
| C=CCN1C[C@@H]2C(c3ccccc3)=CC[C@H]1CN2Cc1ccc(C(=O)N(CC)CC)cc1 | 6800 | 76 | 56 | 890 | 9 | 14 | – |
| CCCN1C[C@@H]2[C@@H](c3ccccc3)CC[C@H]1CN2Cc1ccc(C(=O)N(CC)CC)cc1 | – | 49 | 44 | – | 3 | 4 | – |
| C=CCN1C[C@@H]2[C@@H](c3ccccc3)CC[C@H]1CN2Cc1ccc(C(=O)N(CC)CC)cc1 | 6320 | 76 | 58 | 1100 | 14 | 34 | – |
| CCCN1C[C@@H]2C(c3ccccc3)=CC[C@H]1CN2Cc1ccc(C(=O)N(CC)CC)cc1 | – | 22 | 55 | – | 45 | 20 | – |
